Assay outcomes (PubChem)
An excerpt weighted towards active compounds, which were near 1.5% of everything screened.
CCR6 antag: antagonists of human CCR6 receptor; P51684; CHO-K1 CCR6 PathHunter beta-arrestin, luminescence, CCL20-stimulated; inhibition, % at 20 µM; 340,000 tested, 0.49% active; AID 493098;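 active means compounds whose inhibition of the agonist-driven luminescence signal at 20 µM reaches about 50%, limit read from the data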;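 further: cells stimulated with CCL20 at 14 nM final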
HTR2A ag: activates the mouse 5-HT2A serotonin receptor | P35363 | CHO-K1 mHTR2A beta-arrestin complementation, luminescence; percent of 30 µM serotonin response | activation, % at 7.6 µM | 360,000 tested, 0.66% active | AID 624169;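 active means activation above a run cutoff, the mean activation of all tested compounds plus 3 SD, cut at about 14% in these data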
APJ agonist: activates the human apelin receptor APJ | P35414 | CHO-K1 APJ PathHunter beta-arrestin, luminescence; 0% DMSO wells, 100% apelin | activation, % at 20 µM | 330,000 tested, 0.11% active;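 active means activation more than six SD over the plate average, tested at 20 µM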
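Test system: CHO-K1 APJ beta-arrestin complementation cell line | Compound: Single test compound dose, 20 µM final, 1% DMSO | Incubation: Compound 90 min 25 °C, reagent 1 h | Measured by: beta-gal luminescence | Read-out basis: APJ–arrestin association signal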
APJ antag: APJ receptor antagonism | P35414 | CHO-K1 APJ beta-arrestin complementation, luminescence | inhibition, % at 20 µM | 330,000 tested, 0.32% active | AID 2521;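 active means inhibition above about 40% at 20 µM, limit read from the data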;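 further: cells challenged with 10 nM apelin-13 agonist together with compound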
CXCR6 inh: CXCR6 (human) receptor inhibition; O00574; CHO-K1 PathHunter CXCR6 beta-arrestin, luminescence; inhibition, % at 20 µM; 360,000 tested, 0.36% active; AID 602244; in the data active means inhibition above about 34%, passing the limit was not always enough;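 further: antagonist mode with CXCL16 agonist at 10 nM final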
NTR1 ag: NTR1 (human) agonism | P30989 | NTR1-U2OS beta-arrestin-GFP spot imaging, agonist mode | activation, % at 20 µM | 330,000 tested, 0.17% active | AID 493036;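 active means activation at or above 40% of the spot to cytoplasm intensity ratio, with at least 20 cells analyzed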
MOR ag counter: activates human mu opioid receptor in HTR2A counterscreen | shares compounds with HTR2A ag | U2OS OPRM1 beta-arrestin PathHunter, luminescence; DMSO 0%, DAMGO 9.3 µM 100% | activation, % at 9.3 µM | 2,300 tested, 5.3% active;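 active means mean activation above the mean of DMSO-only wells plus 3 SD, cut at about 0.5% in these data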
Target sequence (P35372 whole entry, looked up): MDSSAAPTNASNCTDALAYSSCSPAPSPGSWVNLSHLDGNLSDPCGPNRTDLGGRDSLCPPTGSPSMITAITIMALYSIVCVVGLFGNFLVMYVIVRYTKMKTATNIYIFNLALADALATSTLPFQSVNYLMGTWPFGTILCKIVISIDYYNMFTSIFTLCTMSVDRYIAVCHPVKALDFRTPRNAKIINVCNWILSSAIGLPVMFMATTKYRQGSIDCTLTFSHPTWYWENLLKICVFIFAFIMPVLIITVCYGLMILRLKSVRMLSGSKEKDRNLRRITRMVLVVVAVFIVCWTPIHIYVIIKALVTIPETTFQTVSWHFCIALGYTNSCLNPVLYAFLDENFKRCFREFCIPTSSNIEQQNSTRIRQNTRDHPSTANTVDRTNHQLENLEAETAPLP
m5-HT2A ag conf: confirmation of mouse HTR2A serotonin receptor agonists; shares compounds with HTR2A ag; 2,300 tested, 19% active; activation, % at 7.6 µM; CHO-K1 PathHunter beta-arrestin recruitment, luminescence; DMSO 0%, 30 µM serotonin 100%;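 active means mean activation across triplicates above the hit threshold derived in the original primary screen, cut at about 15% in these data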
Numbers stand for hits; - = inactive; . = not tested or not shown.

SMILES	CCR6 antag	HTR2A ag	APJ agonist	APJ antag	CXCR6 inh	NTR1 ag	MOR ag counter	m5-HT2A ag conf
CC(C)c1nc2sc3c(=S)nc[nH]c3c2c2c1CCC2	-	15.8	-	-	-	-	-	-
COc1cccc(CN(C)C(=O)Cc2ccc(OC)c(S(=O)(=O)N3CCOCC3)c2)c1	-	-	-	-	-	-	.	.
CCOc1ccccc1CN1[C@@H](c2ccc(OC)cc2)CC(C(=O)OC)(C(=O)OC)[C@H]1c1ccccc1	.	-	.	.	.	.	.	.
C[C@]12c3[nH]c4ccc(Cl)cc4c3CCN1C(=O)[C@@H](CC(=O)NCCC1=CCCCC1)C[C@@H]2C(=O)N1CCOCC1	-	23.1	.	.	-	-	-	-
O=C(Nc1ccc(-c2n[nH]c(=S)o2)cc1)c1ccccc1Cl	-	17	-	-	-	-	-	-
COC(=O)[C@H]1C[C@@]2(O)CN(S(=O)(=O)c3ccc(C)cc3)C[C@@]2(OC(=O)NCc2ccc(OC)c(OC)c2)C[C@H]1C(=O)OC	.	-	.	.	-	.	.	.
CC(=O)NCC1(c2ccccc2)CCN(CC2COc3ccccc3O2)CC1 (centres undefined)	.	20.0	.	.	-	.	-	44.3
O=C(c1ccc(NC2=NC3CS(=O)(=O)CC3S2)cc1)N1CCN(c2ccc(F)cc2)CC1 (centres undefined)	-	-	-	-	-	-	.	.
O=S(=O)(CCc1ccncc1)c1ccc(Cl)cc1	-	-	-	-	-	-	.	.
c1csc(-c2nnc(NC3CCCCC3)c3ccccc23)c1	-	23	-	-	-	-	-	-
CSC(=S)NCc1cccnc1	-	-	-	-	-	-	.	.
Cc1ccc(NC(=O)CSc2nnc(Cn3c(=O)sc4ccccc43)n2C)cc1	-	-	-	-	-	-	.	.
COc1ccc(-c2csc3nc(-c4ccccc4OC)oc(=O)c23)cc1	-	-	-	-	-	-	.	.
CC(=O)Nc1ccc(S(=O)(=O)N2CCN(CCc3ccccc3)CC2)cc1	-	-	-	-	-	-	.	.
COc1ccc(N2CC(C(=O)Nc3ccc(S(=O)(=O)N4CCCC4)cc3)CC2=O)cc1 (centres undefined)	-	14.6	-	-	-	-	-	-
c1ccc(N2CCN(Cc3ccsc3)CC2)nc1	-	35.4	-	-	-	-	-	102.2
CC(C)c1nn2c(=O)cc(COc3cccc(NC(=O)c4ccco4)c3)nc2s1	-	-	-	-	-	-	.	.
COc1ccc(CCNC(=O)C2CCN(C(=O)c3ccc(F)cc3)CC2)cc1	-	-	-	-	-	-	.	.
COc1ccccc1N1CCN(C(=O)COc2ccc(S(=O)(=O)NC(C)C)cc2)CC1	-	15	-	-	-	-	-	-
O=C(C1CCN(CCCc2ccccc2)CC1)N1CCCCC1	-	20	-	-	-	-	-	45
CCOC(=O)N1CCC(c2cc(=O)n3[nH]cc(C(=O)OC)c3n2)CC1	-	20	-	-	-	-	-	-
O=C(O)/C=C/C(=O)N1CCN(c2cccc(Cl)c2)CC1	-	30.7	-	-	-	-	-	-
CC(=O)NNC(=S)NC(=O)C(c1ccccc1)c1ccccc1	-	-	-	-	-	-	.	.
O=C(Nc1cccc(C(=O)N2CCCc3ccccc32)c1)c1ccccc1	-	-	-	-	-	-	.	.
O=C(CN1CCN(c2ccccn2)CC1)Nc1ccc(Oc2ccccc2)cc1	-	33	-	-	-	-	-	92
COc1ccccc1-c1c(C(F)(F)F)oc2cc(OS(C)(=O)=O)ccc2c1=O	-	26	-	-	-	-	-	-
CCNc1nc(NCC)nc(N(C#N)C(C)C)n1	-	20	-	-	-	-	-	-
